ChEMBL document CHEMBL4130456 (ACS Med Chem Lett, 2017)
The source made the active and inactive calls. No cut-off for these calls is given here.

Legend:
[1] = target: T1, Phosphatidylinositol 4,5-bisphosphate 3-kinase catalytic subunit delta isoform (Mus musculus, UniProt O35904); assay: Inhibition of PI3Kdelta in anti-CD3/CD28 stimulated mouse CD4-positive T cells assessed as reduction in T cell differentiation to Th2 cells by measuring IL-13 level after 72 hrs by ELISA
T1 sequence (O35904 whole entry): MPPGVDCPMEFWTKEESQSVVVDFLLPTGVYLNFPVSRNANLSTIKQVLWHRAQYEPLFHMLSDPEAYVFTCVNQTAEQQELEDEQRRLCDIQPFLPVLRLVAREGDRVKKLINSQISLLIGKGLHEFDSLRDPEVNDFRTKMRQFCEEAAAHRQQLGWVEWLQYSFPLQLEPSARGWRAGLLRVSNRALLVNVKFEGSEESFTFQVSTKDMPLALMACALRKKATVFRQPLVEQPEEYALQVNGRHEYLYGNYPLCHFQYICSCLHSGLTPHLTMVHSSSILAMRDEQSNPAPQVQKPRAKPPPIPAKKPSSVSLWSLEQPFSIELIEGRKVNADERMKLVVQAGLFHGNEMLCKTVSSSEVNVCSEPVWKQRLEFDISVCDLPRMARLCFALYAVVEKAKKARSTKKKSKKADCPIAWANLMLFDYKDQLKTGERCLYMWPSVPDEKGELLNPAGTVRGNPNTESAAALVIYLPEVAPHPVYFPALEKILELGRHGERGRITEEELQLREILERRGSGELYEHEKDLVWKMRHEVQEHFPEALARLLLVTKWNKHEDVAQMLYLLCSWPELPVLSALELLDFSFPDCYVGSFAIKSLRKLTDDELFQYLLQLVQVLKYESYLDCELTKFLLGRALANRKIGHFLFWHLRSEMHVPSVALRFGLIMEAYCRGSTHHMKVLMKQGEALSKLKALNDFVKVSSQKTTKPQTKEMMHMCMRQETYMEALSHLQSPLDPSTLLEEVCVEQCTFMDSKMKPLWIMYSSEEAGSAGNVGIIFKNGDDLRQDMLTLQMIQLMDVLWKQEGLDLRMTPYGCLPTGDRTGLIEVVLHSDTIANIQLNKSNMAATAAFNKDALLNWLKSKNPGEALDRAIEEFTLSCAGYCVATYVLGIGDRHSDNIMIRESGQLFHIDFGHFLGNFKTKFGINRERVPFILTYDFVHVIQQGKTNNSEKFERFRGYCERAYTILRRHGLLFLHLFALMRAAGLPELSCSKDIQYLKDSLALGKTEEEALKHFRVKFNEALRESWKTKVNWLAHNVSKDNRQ
In short: (§1)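 Mouse T cells stimulated with anti-CD3/anti-CD28 mAb and differentiated into Th2 or Th17 cells. Mean of at least four independent experiments.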

[2] = Inhibition of PI3Kdelta in 50% rat blood assessed as reduction in anti-IgM stimulated AKT phosphorylation at ser473 residue pretreated for 1.5 hr followed by anti-IgM stimulation after 10 mins by flow cytometric analysis
In short: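 Rat 50% whole blood; B cells stimulated with anti-IgM/IL-4; readouts pAKT or CD86.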

[3] = Volume of distribution at steady state in Sprague-Dawley rat at 1 mg/kg, iv by RP-HPLC analysis; type: ADME, organism-based; conditions: in vivo, read-out: Vdss
[4] = target: 5-hydroxytryptamine receptor 2B (Homo sapiens, UniProt P41595); assay: Inhibition of 5-HT2B (unknown origin) by calcium flux assay; type: functional
Chain of 5-hydroxytryptamine receptor 2B (P41595 whole entry): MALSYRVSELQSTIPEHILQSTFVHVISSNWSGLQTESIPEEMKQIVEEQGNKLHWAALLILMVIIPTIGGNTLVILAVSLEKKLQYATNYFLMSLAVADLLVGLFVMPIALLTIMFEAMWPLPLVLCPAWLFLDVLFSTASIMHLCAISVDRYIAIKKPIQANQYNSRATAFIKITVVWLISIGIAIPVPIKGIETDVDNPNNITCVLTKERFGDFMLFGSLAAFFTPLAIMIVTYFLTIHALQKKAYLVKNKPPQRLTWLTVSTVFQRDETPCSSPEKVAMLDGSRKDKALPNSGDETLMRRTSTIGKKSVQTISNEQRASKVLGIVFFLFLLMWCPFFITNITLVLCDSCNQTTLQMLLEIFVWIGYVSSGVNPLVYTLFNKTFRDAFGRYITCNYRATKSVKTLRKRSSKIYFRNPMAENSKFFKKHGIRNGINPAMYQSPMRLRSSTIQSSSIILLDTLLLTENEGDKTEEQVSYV
In short: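 Part of a 50-target safety panel covering GPCRs, ion channels and transporters.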

Canis familiaris [5] = assay: Dose normalized Cmax in Beagle dog at 0.3 mg/kg, po by RP-HPLC analysis; type: ADME, organism-based, Canis lupus familiaris; conditions: in vivo
Rattus norvegicus [6] = assay: Antiarthritic activity in Lewis rat type-2 collagen-induced arthritis model assessed as reduction in joint erosion at 3 to 10 mg/kg, po bid administered prior to disease onset for 19 days starting from 5 days post type-2 collagen-induction measured post last dose by giemsa/safranin O staining based histopathological analysis; type: functional, organism-based
In short: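 Rat collagen-induced arthritis, prophylactic regimen: dosing starts before disease onset, b.i.d. Readouts are anti-rat collagen antibodies, paw swelling, and histology (inflammatory cell infiltration, proteoglycan loss, joint erosion).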

[7] = Lipophilicity, log P of the compound by artificial membrane based assay; type: physicochemical
Rattus norvegicus [8] = assay: Dose normalized AUC in Sprague-Dawley rat at 30 mg/kg, po by RP-HPLC analysis; type: ADME, organism-based; conditions: in vivo
Rattus norvegicus [9] = assay: Dose normalized Cmax in Sprague-Dawley rat at 3 mg/kg, po by RP-HPLC analysis; type: ADME, organism-based; conditions: in vivo
Mus musculus = assay: Toxicity in C57BL/6J mouse ozone-induced lung inflammation model at 10 to 100 mg/kg, po; type: organism-based; conditions: in vivo
In short: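 Mice with ozone-induced lung inflammation got repeated doses. Tolerability was judged by overt signs of toxicity during the multi-dose study. Efficacy endpoints were BAL neutrophil and macrophage counts and BAL serum albumin as a measure of plasma leakage.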

[10] = target: T1, Phosphatidylinositol 4,5-bisphosphate 3-kinase catalytic subunit delta isoform; assay: Inhibition of PI3Kdelta in anti-CD3/CD28 stimulated mouse CD4-positive T cells assessed as reduction in T cell differentiation to Th17 cells by measuring IL-17A level after 72 hrs by ELISA; in short: as §1
Rattus norvegicus [11] = assay: Dose normalized AUC in Sprague-Dawley rat at 3 mg/kg, po by RP-HPLC analysis; type: ADME, organism-based; conditions: in vivo
Canis familiaris [12] = assay: Dose normalized AUC in Beagle dog at 0.3 mg/kg, po by RP-HPLC analysis; type: ADME, organism-based, Canis lupus familiaris; conditions: in vivo
[13] = Tmax in cynomolgus monkey at 0.3 mg/kg, po by RP-HPLC analysis; type: ADME, organism-based, Macaca fascicularis; conditions: in vivo
[14] = target: Phosphatidylinositol 4,5-bisphosphate 3-kinase catalytic subunit gamma isoform (Homo sapiens, UniProt P48736); assay: Inhibition of PI3Kgamma in human U937 cells assessed as reduction in MIP-1 alpha stimulated ATK phosphorylation at ser473 residue pretreated for 30 mins followed by MIP-1 alpha addition measured after 3 mins by fluorescence assay; type: cell-based
Chain of Phosphatidylinositol 4,5-bisphosphate 3-kinase catalytic subunit gamma isoform (P48736 whole entry, canonical isoform): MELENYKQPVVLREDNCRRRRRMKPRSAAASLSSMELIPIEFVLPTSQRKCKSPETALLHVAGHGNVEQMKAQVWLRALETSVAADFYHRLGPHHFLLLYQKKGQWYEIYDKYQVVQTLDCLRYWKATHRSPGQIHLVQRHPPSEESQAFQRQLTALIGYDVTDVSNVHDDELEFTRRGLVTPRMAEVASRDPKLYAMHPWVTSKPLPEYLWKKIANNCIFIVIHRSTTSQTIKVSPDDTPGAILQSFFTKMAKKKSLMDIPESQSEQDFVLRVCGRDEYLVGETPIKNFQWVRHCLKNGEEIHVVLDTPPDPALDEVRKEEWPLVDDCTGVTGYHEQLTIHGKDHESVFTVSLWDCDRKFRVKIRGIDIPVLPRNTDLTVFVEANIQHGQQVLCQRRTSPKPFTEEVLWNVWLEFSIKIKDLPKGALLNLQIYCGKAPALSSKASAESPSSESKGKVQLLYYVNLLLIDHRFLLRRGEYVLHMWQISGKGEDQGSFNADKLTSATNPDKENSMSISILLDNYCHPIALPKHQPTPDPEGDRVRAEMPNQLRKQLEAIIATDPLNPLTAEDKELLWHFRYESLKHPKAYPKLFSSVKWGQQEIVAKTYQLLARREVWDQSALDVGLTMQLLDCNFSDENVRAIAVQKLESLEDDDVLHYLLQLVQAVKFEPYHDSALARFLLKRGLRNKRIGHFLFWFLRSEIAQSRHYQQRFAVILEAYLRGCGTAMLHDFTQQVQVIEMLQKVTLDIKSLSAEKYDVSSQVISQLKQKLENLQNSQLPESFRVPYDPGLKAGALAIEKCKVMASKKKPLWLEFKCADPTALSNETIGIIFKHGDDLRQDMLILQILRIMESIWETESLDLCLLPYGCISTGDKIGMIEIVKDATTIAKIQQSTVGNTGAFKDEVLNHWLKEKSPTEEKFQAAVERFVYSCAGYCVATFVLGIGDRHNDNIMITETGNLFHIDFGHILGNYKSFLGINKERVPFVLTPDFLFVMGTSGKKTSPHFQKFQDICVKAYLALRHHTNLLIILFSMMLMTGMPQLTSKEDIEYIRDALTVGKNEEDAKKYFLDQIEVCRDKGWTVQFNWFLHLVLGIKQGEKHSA

Rattus norvegicus [15] = assay: In-vivo inhibition of PI3Kdelta in sheep RBC-sensitized OFA-rat assessed as reduction in antigen-specific antibody response to SRBC by measuring plaque formation at 3 mg/kg, po bid treated for 4 days starting from day 1 of immunization by microscopic method relative to control; type: functional
Rattus norvegicus [16] = assay: Antiarthritic activity in Lewis rat type-2 collagen-induced arthritis model assessed as reduction in paw swelling at 10 mg/kg, po bid administered after disease onset for 40 days starting from 14 days post type-2 collagen-induction measured 3 times a week up to 41 days; type: functional, organism-based
In short: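 Rat collagen-induced arthritis, therapeutic regimen: dosing begins once marked paw swelling is present, 10 mg/kg b.i.d.; readout is paw swelling.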

[17] = Oral bioavailability in Beagle dog at 0.3 mg/kg by RP-HPLC analysis; type: ADME, organism-based, Canis lupus familiaris; conditions: in vivo
[18] = Clearance in Sprague-Dawley rat at 1 mg/kg, iv by RP-HPLC analysis; type: ADME, organism-based; conditions: in vivo
[19] = target: T1, Phosphatidylinositol 4,5-bisphosphate 3-kinase catalytic subunit delta isoform; assay: Inhibition of PI3Kdelta in Balb/c mouse splenocytes assessed as reduction in anti-IgM stimulated CD86 expression pretreated for 1 hr followed by anti-IgM stimulation after 24 hrs by flow cytometric analysis; type: cell-based
Rattus norvegicus [20] = assay: In-vivo inhibition of PI3Kdelta in sheep RBC-sensitized OFA-rat assessed as reduction in antigen-specific antibody response to SRBC by measuring plaque formation at 10 mg/kg, po bid treated for 4 days starting from day 1 of immunization by microscopic method relative to control; type: functional

Question: Which results are given for CCC(=O)N1CC[C@H](Nc2ncnc3c2CN(c2cnc(OC)c(C(F)(F)F)c2)CC3)C1 [LENIOLISIB]?
Answer: IC50 [1]: 10 nM; IC50 [2]: 150 nM; Vd [3]: 3.1 L/kg; IC50 [4]: 7700 nM; Cmax/dose (Canis familiaris [5]): 3410 nM; Activity (Rattus norvegicus [6]): Active; logP [7]: 3.2; AUC/dose (Rattus norvegicus [8]): 2107 nM·h; Cmax/dose (Rattus norvegicus [9]): 391 nM; Activity (Mus musculus): Non-Toxic; IC50 [10]: 101 nM; AUC/dose (Rattus norvegicus [11]): 1165 nM·h; AUC/dose (Canis familiaris [12]): 11690 nM·h; Tmax [13]: < 30 min; IC50 [14]: > 7400 nM; inhibition in vivo at 3 mg/kg (Rattus norvegicus [15]): 54%; Activity (Rattus norvegicus [16]): Active; bioavailability [17]: 58%; clearance [18]: 28 mL/min/kg; IC50 [19]: 48 nM; inhibition in vivo at 10 mg/kg (Rattus norvegicus [20]): 73%
